A selection: hits, their analogues and other compounds. The true share with any hit is near 1.8%.
HTRA1 inh: HTRA1 serine protease inhibitors, primary screen, biochemical, fluorescence polarization, HTS. Q92743. recombinant HTRA1, FP-rhodamine activity-based probe. inhibition, % at 5.96 µM. 340,000 tested, 0.5% active. AID 504803, 2011; in the data active = inhibition above about 36%;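 note: 0% = enzyme with DMSO and 100% = wells lacking enzyme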
TCR CD3 inh: inhibitors of human TCR-CD3 interaction, primary screen, biochemical, fluorescence, TAMRA-labeled TCR probe; T-cell receptor (TCR); inhibition, % at 9.4 µM; 360,000 tested, 0.37% active; AID 651800, 2012;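 note: recombinant mutant TCR 2C K166C tagged with TAMRA read by polarization; 0% = receptor in buffer alone and 100% = receptor with positive control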
SIAE inh: human SIAE inhibitors, primary screen, biochemical, fluorescence polarization, FP-Rh probe, 1536-well HTS; Sialate O-acetylesterase (Homo sapiens), Q9HAT2; SIAE FP-Rh probe binding; inhibition, % at 9.66 µM; 370,000 tested, 0.69% active;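 active = inhibition above a cutoff: mean of compounds within the control limits plus 3 SD of those, cut at about 17% in these data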;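 note: 0% = plate median of compound wells and 100% = probe without SIAE protein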
ABHD4 inh: ABHD4 inhibitors, primary screen, biochemical, fluorescence polarization, mouse. (Lyso)-N-acylphosphatidylethanolamine lipase (Mus musculus), Q8VD66. purified mABHD4, FP-Rh probe fluorescence polarization. inhibition, % at 8.92 µM. 370,000 tested, 0.54% active. AID 720543, 2013;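 active = inhibition exceeding the mean over every tested compound plus 3 SD, cut at about 30% in these data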;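 note: 0% = plate median of compound wells and 100% = S159A mutant with DMSO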
Target sequence (Q8VD66 whole entry, looked up): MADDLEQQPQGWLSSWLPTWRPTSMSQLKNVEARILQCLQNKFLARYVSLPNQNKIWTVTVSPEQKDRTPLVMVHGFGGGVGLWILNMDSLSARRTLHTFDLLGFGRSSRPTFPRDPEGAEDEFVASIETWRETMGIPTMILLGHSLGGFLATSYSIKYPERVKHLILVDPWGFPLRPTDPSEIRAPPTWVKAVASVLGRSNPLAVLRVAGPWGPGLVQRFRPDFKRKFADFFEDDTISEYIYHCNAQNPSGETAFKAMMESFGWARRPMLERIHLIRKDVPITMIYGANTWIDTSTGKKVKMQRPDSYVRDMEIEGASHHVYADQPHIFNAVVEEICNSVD
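assay system = mABHD4 protein | compound dosing = single nominal dose of 8.92 µM, 0.89% DMSO final | read-out basis = percent inhibition of probe binding, normalized to plate controls | schedule = Enzyme–compound pre-incubation 45 min, then probe 60 min, both 25 °C | detection = fluorescence polarization, excitation 525 nm, emission 598 nm, BODIPY TMR filters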
ARNT TACC3 PPI: disruptors of ARNT/TACC3 protein interaction, primary screen, biochemical, AlphaScreen, single concentration; Transforming acidic coiled-coil-containing protein 3 (Homo sapiens), Q9Y6A5; 390,000 tested, 0.66% active; AID 623870, 2012; inhibition, % at 9.99 µM; AlphaScreen His-ARNT PAS-B/GST-TACC3 binding, luminescence; TACC3 fragment carries E629A point mutation;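 active = mean inhibition of replicates at least 50% and at least half of replicates each reaching 50%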;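 note: 0% = complete ARNT plus TACC3 wells and 100% = ARNT alone without TACC3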
HTRA1 conf: HTRA1 protease inhibitors, retest, confirmation, biochemical, fluorescence polarization; shares compounds with HTRA1 inh; inhibition, % at 5.96 µM; 1,600 tested, 66% active; recombinant HTRA1, FP-rhodamine activity-based probe;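 active = mean inhibition over three repeats above a set limit taken from the earlier primary screen, cut at about 37% in these data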;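 note: 0% = HTRA1 with DMSO and 100% = wells lacking HTRA1; inhibitors block probe binding so polarization drops and inhibition rises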
AlphaScreen ctr: AlphaScreen signal interference compounds, dose response, artefact control for ARNT-TACC3 interaction inhibitor project, biochemical, luminescence, cherry-pick; shares compounds with ARNT TACC3 PPI; His-ARNT PASB-GST AlphaScreen artifact counter-screen; AC50, µM (doses to about 68 µM), inactives show top-dose activity change, negative = signal decrease; AID 651705, 2012; 1,200 tested, 50% active;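 active = every separate test run was called active for a drop in luminescence, with AC50 within twice the top valid dose, actives reach about 71 µM in these data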
BSA probe FL: compounds interfering with TAMRA-BSA probe, counter-screen for TCR-CD3 interaction inhibitor project, biochemical, fluorescence, TAMRA-labeled BSA; inhibition, % at 9.4 µM; 1,200 tested, 10% active; shares compounds with TCR CD3 inh; TAMRA-labeled BSA probe fluorescence counterscreen; in the data active = inhibition above about 23%;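 note: 0% = buffer low control and 100% = reference high control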
TCR-CD3 conf: TCR-CD3 interaction inhibitors, retest, confirmation, biochemical, fluorescence, TAMRA-labeled TCR probe | shares compounds with TCR CD3 inh | TAMRA-labeled TCR probe fluorescence binding assay | inhibition, % at 9.4 µM | 1,200 tested, 48% active | AID 652036, 2013
mABHD4 conf: ABHD4 inhibitors, retest, confirmation, biochemical, fluorescence polarization, mouse | shares compounds with ABHD4 inh | purified mABHD4, FP-Rh probe fluorescence polarization | inhibition, % at 8.92 µM | 1,800 tested, 55% active;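 active = mean inhibition across replicates above the hit cutoff set in the primary screen, cut at about 30% in these data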;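 note: 0% = wild-type ABHD4 with DMSO and 100% = catalytically dead S159A mutant with DMSO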
SIAE inh conf: human SIAE inhibitors, retest, confirmation, biochemical, fluorescence polarization, FP-Rh probe, triplicate. shares compounds with SIAE inh. SIAE FP-Rh activity-based probe. inhibition, % at 9.66 µM. 2,300 tested, 13% active. AID 1117263, 2014;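 active = mean inhibition of the replicates above the hit cutoff set in the primary screen, cut at about 17% in these data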;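 note: 0% = SIAE with DMSO and probe and 100% = probe without SIAE; inhibitors lower polarization as more probe stays unbound to SIAE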
Active calls of the source: *; . = no result shown. Cut-off read from the data, not from the text of the source, unless noted: active = inhibition above about 19%; inactive = the rest.

SMILES | HTRA1 inh | TCR CD3 inh | SIAE inh | ABHD4 inh | ARNT TACC3 PPI | HTRA1 conf | BSA probe FL | TCR-CD3 conf | mABHD4 conf | SIAE inh conf | others
CC12CCC3C(=CCc4cc(O)ccc43)C1CC(=NO)C2O (stereo unspecified) | 2 | -1 | -8 | 2 | 3 | . | . | . | . | .
O=c1c(O)cccc2cc(O)c(O)c(O)c12 | 58* | 93* | 24* | 55* | 25 | 60* | -4 | 81* | 52* | 18*
O=C(Nc1ccccc1)c1ccc2nc(-c3ccco3)c(-c3ccco3)nc2c1 | 59* | 24* | 22* | 47* | 47* | -20 | . | . | 22 | -2
CN(C)C(=O)c1ccc(-c2ccc3c(c2)[C@H]2[C@H](CCN2C(=O)C2CCC2)[C@@H](CO)N3C)cc1 | . | . | . | . | -8 | . | . | . | . | .
COc1cc(C=NNc2ccc(S(=O)(=O)Nc3ccccc3C(=O)O)cc2[N+](=O)[O-])ccc1O | 49* | 7 | 13 | 64* | 18 | 75* | . | . | 91* | .
O=C(Cc1ccncc1)NCC[C@@H]1CC[C@@H](NC(=O)C2CCCCC2)[C@H](CO)O1 | . | . | . | . | -4 | . | . | . | . | .
O=C1c2cccc3c(O)ccc(c23)C(=O)N1Cc1ccco1 | 44* | 41* | 20* | 49* | -1 | 38* | 67* | 47* | 45* | 21*
C[C@H](CO)N1C[C@H](C)[C@H](CN(C)C(=O)c2ccncc2)Oc2cc(C3=CCCC3)ccc2S1(=O)=O | . | . | . | . | 0 | . | . | . | . | .
O=C(O)/C=C\C(=O)Nc1ccc(N2CCN(c3ccc(Cl)cc3)CC2)cc1 | 44* | 21* | 28* | 33* | 7 | 7 | 11 | 8 | 10 | 2
COc1ccc(/C=N/Nc2ncnc(Cl)c2N)cc1OC | -1 | 8 | 4 | 5 | 10 | . | . | . | . | .
COc1ccc(OC)c2[nH]c(C(=O)N/N=C/c3ccccc3O)cc12 | 54* | 18 | 35* | 24 | 5 | 22 | . | . | . | 9
C[C@@H]1CN([C@H](C)CO)C(=O)c2cc(-c3cccc(C(=O)N(C)C)c3)cnc2O[C@@H]1CN(C)S(=O)(=O)c1ccccc1 | . | . | . | . | 0 | . | . | . | . | .
CN1CCN(C(=O)C[C@H]2CC[C@@H]3[C@@H](COc4ccc(NC(=O)c5cscn5)cc4C(=O)N3C)O2)CC1 | . | . | . | . | -4 | . | . | . | . | .
Cc1[nH]c2ccccc2c1/C=N/Nc1ccccc1[N+](=O)[O-] | 68* | -4 | 16 | 59* | 0 | 74* | . | . | 73* | .
CN(C)c1ccc(N/C=C/C(=O)C(C)(C)C)cc1 | 59* | 13 | 17* | 26 | 27* | 4 | . | . | . | -3
C[C@H](CO)N1C[C@H](C)[C@@H](CN(C)C(=O)C2CCOCC2)Oc2ncc(C#CC3(O)CCCC3)cc2C1=O | . | . | . | . | -1 | . | . | . | . | .
O=C(O)/C=C\C(=O)Nc1ccc(N2CCN(c3cccc(Cl)c3)CC2)cc1 | 52* | 21* | 26* | 42* | 5 | 40* | 0 | 4 | 21 | 1
Cc1ccc(S(=O)(=O)Nc2ccc3c(c2)C(=O)N([C@@H](C)CO)C[C@H](C)[C@H](CN(C)C(=O)Nc2c(C)noc2C)OCCCC[C@H](C)O3)cc1 | . | . | . | . | -7 | . | . | . | . | .
CCCNC(=O)N1C[C@@H](C)[C@@H](OC)CN(C)C(=O)c2ccc(NS(C)(=O)=O)cc2OC[C@H]1C | . | . | . | . | -4 | . | . | . | . | .
COc1ccccc1N1CCN(Cc2cc(Br)c(O)c3ncccc23)CC1 | 55* | 3 | 29* | 22 | . | 82* | . | . | . | 22*
Cc1ccc2[nH]c(=O)c(CN(Cc3cccnc3)Cc3nnnn3CC3CCCO3)cc2c1 (stereo unspecified) | -5 | -3 | 0 | 0 | 6 | . | . | . | . | .
Nc1ccc(C(=O)N/N=C\c2cc(N=Nc3cccc4ccccc34)ccc2O)cc1 | 56* | 13 | 36* | 16 | -16 | 91* | . | . | . | 19*
Cc1cc2cc(CNC(=O)Nc3ccc(Cl)c(Cl)c3)ccc2n1C | 41* | 72* | 33* | 38* | -2 | 13 | 3 | 5 | -12 | -9
CCc1nc(C)cn1S(=O)(=O)c1cc(C)c(OC)cc1C | -1 | 2 | -2 | 2 | -14 | . | . | . | . | .
O=C(N/N=C/c1c(O)ccc2ccccc12)c1ccc(CO)nc1 | 48* | 34* | 35* | 23 | 59* | 46* | -16 | 25* | . | 12 | AlphaScreen ctr=67µM*
COc1cc(C2(C)SCCCS2)cc(OC)c1OC | . | 8 | 1 | 2 | . | . | . | . | . | .
O=C(c1ccc([N+](=O)[O-])cc1)N1CCCC1 | 3 | -4 | -5 | 0 | -4 | . | . | . | . | .
Oc1ccc2ccccc2c1/C=C/c1ccc2c(Br)cc(Br)c(O)c2n1 | 66* | -9 | 23* | 34* | -6 | 69* | . | . | 21 | 16

From PubChem
